According to ChEMBL document CHEMBL5247671, “Design and Synthesis of Pyrazole-Based Macrocyclic Kinase Inhibitors Targeting BMPR2” (ACS Med Chem Lett, 2023):

Experiments:
[1] = molecular target: T1, Mitogen-activated protein kinase 15 (Homo sapiens) (UniProt Q8TD08); experiment: Binding affinity to recombinant MAPK15 (unknown origin) assessed as change in melting temperature at 10 uM by DSF assay
T1 sequence (whole entry): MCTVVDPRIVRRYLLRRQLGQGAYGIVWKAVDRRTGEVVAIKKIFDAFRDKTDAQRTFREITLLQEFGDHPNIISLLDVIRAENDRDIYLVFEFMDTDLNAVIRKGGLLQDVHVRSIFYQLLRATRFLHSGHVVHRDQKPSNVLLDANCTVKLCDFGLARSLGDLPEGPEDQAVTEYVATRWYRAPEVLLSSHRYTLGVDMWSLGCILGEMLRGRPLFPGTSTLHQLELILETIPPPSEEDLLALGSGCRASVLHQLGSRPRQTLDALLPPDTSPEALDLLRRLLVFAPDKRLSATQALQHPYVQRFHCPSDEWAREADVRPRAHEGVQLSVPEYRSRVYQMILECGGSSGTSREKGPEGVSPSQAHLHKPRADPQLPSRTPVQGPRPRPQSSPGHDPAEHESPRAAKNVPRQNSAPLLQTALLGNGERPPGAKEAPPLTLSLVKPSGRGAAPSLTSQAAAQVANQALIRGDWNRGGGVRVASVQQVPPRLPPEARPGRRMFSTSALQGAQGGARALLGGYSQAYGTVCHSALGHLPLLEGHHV
Method in brief: (§1)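 Differential scanning fluorimetry on an in-house panel of 90 recombinant kinases. Stabilization is read as the shift in melting temperature (ΔTm) relative to ligand-free protein. Staurosporine served as the positive control, and binding was also compared against its ΔTm.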

[2] = molecular target: Glycogen synthase kinase-3 beta (Homo sapiens, UniProt P49841); experiment: Inhibition of recombinant GSK3B (unknown origin) at 10 uM by DSF assay relative to staurosporine; method in brief: as §1
[3] = molecular target: Serine/threonine-protein kinase 24 (Homo sapiens) (UniProt Q9Y6E0); experiment: Binding affinity to recombinant MST3 (unknown origin) assessed as change in melting temperature at 10 uM by DSF assay; method in brief: as §1
[4] = molecular target: T2, Bone morphogenetic protein receptor type-2 (Homo sapiens) (UniProt Q13873); experiment: Binding affinity to BMPR2 (unknown origin) assessed as change in enthalpy by ITC assay
T2 sequence (whole entry): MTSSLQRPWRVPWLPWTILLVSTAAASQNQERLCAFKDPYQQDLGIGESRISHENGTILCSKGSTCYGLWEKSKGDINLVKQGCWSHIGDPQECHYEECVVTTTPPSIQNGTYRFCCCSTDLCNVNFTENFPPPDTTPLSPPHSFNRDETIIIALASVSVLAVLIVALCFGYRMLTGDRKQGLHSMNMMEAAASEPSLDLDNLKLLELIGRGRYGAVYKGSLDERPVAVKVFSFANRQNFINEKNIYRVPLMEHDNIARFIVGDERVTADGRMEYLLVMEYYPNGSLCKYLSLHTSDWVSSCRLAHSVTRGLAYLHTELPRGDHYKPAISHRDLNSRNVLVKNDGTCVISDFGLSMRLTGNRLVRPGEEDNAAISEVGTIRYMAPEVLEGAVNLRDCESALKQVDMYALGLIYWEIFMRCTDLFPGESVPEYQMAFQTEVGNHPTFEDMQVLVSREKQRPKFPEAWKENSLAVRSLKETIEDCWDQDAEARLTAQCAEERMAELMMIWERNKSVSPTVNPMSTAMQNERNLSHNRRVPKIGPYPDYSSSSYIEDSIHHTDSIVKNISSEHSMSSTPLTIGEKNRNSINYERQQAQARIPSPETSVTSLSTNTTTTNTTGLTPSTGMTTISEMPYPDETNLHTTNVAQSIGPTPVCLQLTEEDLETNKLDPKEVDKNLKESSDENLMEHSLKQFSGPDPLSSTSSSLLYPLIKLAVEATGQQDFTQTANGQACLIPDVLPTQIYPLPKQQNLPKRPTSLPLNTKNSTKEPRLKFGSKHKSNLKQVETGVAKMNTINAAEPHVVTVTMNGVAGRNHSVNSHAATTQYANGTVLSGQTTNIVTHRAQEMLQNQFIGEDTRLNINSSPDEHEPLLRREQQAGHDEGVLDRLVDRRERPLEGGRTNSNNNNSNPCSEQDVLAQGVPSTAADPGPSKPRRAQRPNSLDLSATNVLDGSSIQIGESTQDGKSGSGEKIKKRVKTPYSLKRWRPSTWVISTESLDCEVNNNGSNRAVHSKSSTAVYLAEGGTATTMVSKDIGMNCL
Method in brief: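 Binding measured by isothermal titration calorimetry against the recombinant BMPR2 kinase domain. Thermodynamic binding parameters, including the dissociation constant, were derived from the titration data.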

[5] = test system: T3, Receptor-type tyrosine-protein kinase FLT3 (Homo sapiens), P36888 [D835V]; experiment: Inhibition of FLT3 D835V mutant (unknown origin) at 1 uM by Kinomescan assay relative to staurosporine
T3 sequence (whole entry): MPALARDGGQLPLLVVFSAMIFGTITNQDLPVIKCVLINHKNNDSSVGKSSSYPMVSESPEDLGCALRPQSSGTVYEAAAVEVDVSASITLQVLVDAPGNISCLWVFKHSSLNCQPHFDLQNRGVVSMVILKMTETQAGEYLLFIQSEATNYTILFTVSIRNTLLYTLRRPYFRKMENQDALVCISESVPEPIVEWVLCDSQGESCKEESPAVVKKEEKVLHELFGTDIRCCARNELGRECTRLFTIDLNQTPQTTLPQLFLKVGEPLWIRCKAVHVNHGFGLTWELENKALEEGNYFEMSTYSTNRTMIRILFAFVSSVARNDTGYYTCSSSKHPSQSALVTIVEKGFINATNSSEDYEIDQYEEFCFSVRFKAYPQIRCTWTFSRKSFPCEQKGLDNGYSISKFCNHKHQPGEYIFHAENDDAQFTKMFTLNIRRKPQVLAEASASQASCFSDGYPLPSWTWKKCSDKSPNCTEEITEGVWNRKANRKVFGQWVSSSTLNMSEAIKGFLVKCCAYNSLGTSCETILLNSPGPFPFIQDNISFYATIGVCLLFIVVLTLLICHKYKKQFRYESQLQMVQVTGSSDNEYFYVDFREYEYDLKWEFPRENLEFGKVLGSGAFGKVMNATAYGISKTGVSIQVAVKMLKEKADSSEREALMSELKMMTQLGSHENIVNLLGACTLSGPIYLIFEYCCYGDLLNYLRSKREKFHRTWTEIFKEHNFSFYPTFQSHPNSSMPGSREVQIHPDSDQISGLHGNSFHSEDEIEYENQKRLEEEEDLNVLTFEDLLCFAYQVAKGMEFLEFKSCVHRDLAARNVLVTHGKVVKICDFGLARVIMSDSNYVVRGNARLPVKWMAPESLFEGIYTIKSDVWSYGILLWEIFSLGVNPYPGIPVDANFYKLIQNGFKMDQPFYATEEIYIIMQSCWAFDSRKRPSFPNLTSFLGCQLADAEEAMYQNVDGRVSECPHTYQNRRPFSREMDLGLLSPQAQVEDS

[6] = molecular target: Glycogen synthase kinase-3 alpha (Homo sapiens, UniProt P49840); experiment: Inhibition of GSK3A (unknown origin) assessed as residual activity at 1 uM by Kinomescan assay relative to staurosporine
Glycogen synthase kinase-3 alpha, sequence (P49840 2-483 limits assumed): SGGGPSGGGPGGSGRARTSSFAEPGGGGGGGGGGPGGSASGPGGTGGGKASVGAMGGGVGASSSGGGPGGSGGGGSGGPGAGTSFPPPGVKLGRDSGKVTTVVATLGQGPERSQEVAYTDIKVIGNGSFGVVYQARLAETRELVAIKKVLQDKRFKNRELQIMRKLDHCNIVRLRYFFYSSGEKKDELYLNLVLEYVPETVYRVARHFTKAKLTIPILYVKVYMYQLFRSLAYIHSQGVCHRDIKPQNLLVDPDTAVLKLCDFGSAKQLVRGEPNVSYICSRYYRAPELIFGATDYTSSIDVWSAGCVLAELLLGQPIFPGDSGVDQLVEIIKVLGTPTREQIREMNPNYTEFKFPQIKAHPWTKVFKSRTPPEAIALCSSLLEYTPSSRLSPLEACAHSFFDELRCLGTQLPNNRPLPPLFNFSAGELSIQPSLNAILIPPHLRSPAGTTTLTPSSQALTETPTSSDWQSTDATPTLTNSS

Glycogen synthase kinase-3 beta, sequence (P49841 whole entry, looked up): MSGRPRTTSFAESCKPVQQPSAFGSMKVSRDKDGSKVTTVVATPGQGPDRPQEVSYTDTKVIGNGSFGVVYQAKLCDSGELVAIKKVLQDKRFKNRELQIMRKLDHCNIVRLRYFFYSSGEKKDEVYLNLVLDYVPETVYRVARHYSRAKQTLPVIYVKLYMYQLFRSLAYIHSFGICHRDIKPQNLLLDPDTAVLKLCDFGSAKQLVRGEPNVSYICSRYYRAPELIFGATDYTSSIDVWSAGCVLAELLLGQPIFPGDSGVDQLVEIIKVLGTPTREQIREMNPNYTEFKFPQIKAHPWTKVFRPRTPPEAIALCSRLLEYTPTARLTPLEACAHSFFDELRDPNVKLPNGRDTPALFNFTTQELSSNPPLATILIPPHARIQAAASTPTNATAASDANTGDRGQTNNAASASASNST
Serine/threonine-protein kinase 24 (Homo sapiens), sequence (Q9Y6E0 whole entry, looked up): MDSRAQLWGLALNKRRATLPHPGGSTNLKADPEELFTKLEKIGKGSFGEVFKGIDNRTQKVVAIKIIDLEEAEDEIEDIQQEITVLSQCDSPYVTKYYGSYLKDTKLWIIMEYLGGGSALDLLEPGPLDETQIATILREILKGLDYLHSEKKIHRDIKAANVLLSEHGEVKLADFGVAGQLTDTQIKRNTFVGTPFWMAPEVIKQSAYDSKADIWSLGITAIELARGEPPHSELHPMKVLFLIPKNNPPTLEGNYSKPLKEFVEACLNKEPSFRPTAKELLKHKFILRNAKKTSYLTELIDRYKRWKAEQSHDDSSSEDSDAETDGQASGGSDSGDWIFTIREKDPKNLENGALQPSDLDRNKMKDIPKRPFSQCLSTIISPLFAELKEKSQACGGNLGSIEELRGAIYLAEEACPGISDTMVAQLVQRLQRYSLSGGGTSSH

inhibition [2]: 71%
ΔTm [3]: 3.2 °C
deltaH [4]: -8.41 kcal/mol
inhibition [5]: 4.5%
Activity [6]: 16%
Compound: O=C1NCCc2ccc(cc2)Nc2nccc(n2)Nc2cc1[nH]n2
ΔTm [1]: 3.8 °C
